{"data": "Results collected from several papers", "note": "Each line is one published result; the experiments were not run side by side."}
{"Compound": "c1cc2c(ccc3c4c([nH]c32)CCCC4)cn1", "target or system": "MDA-MB-468", "test": "cell growth or viability, MTT", "quantity": "IC50", "result": "7.9 µM"}
{"Compound": "O=C(NCCc1c[nH]c2ccccc12)C(=O)c1cn(Cc2ccc(Cl)cc2)c2ccccc12", "target or system": "C4-2", "test": "cell growth or viability, MTT", "quantity": "IC50", "result": "> 100 µM"}
{"Compound": "COC(=O)c1cc(-c2cccc(NC(=O)Nc3cccc(F)c3)c2)on1", "target or system": "Escherichia coli", "test": "microbial growth, broth dilution", "test system": "ATCC25922", "quantity": "MIC", "result": "> 64 µg/mL"}
{"Compound": "OC[C@@H]1C[C@@H](O)[C@H](n2cnc3c(Cl)ncnc32)O1", "target or system": "Severe acute respiratory syndrome coronavirus", "test": "plaque formation, inhibitor", "test system": "Vero C1008", "quantity": "IC50", "result": "> 300 µM"}
{"Compound": "Nc1ncnc2c([C@@H]3N[C@H](CO)[C@@H](O)[C@H]3O)c[nH]c12", "target or system": "Severe acute respiratory syndrome coronavirus", "test": "viral replication, inhibitor", "test system": "Vero 76", "setting": "3 µM", "quantity": "inhibition", "result": "0%"}
{"Compound": "COC(=O)c1cc(-c2cccc(NC(=S)Nc3ccc([N+](=O)[O-])cc3)c2)on1", "target or system": "Escherichia coli", "test": "microbial growth, broth dilution", "test system": "ATCC25922", "quantity": "MIC", "result": "> 64 µg/mL"}
{"Compound": "O=C(O)c1cn(C2CC2)c2cc(N3CCNCC3)c(F)cc2c1=O", "target or system": "Micrococcus luteus", "test": "microbial growth", "test system": "ATCC10240", "setting": "5 µg/mL, 20 h", "quantity": "inhibition zone", "result": "0 mm"}
{"Compound": "CSc1ncnc2c1ncn2[C@@H]1O[C@H](CO)[C@@H](O)[C@H]1O", "target or system": "Severe acute respiratory syndrome coronavirus", "test": "plaque formation, inhibitor", "test system": "Vero C1008", "quantity": "IC50", "result": "> 300 µM"}
{"Compound": "COC(=O)c1cc(-c2cccc(NC(=O)Nc3cccc(Cl)c3Cl)c2)on1", "target or system": "Escherichia coli", "test": "microbial growth, broth dilution", "test system": "ATCC25922", "quantity": "MIC", "result": "> 64 µg/mL"}
{"Compound": "CCCCCCCCCOc1ccc2[nH]cc(CCN)c2c1", "target or system": "HN-6", "test": "cell growth or viability", "setting": "72 h", "quantity": "IC50", "result": "15.9 µM"}
{"Compound": "COc1ncnc2c1ncn2[C@@H]1O[C@H](CO)[C@@H](O)[C@H]1O", "target or system": "Severe acute respiratory syndrome coronavirus", "test": "plaque formation, inhibitor", "test system": "Vero C1008", "quantity": "IC50", "result": "> 300 µM"}
{"Compound": "COC(=O)c1cc(-c2cccc(NC(=S)Nc3ccccc3)c2)on1", "target or system": "Escherichia coli", "test": "microbial growth, broth dilution", "test system": "ATCC25922", "quantity": "MIC", "result": "> 64 µg/mL"}
{"Compound": "COc1ccc2c(C(=O)C(=O)NCCc3c[nH]c4ccccc34)cn(Cc3ccc(Cl)cc3)c2c1", "target or system": "C4-2", "test": "cell growth or viability, MTT", "quantity": "IC50", "result": "> 100 µM"}
{"Compound": "OCC(CCn1cnc2c(Cl)ncnc21)COCc1ccccc1 (stereo not drawn)", "target or system": "Severe acute respiratory syndrome coronavirus", "test": "plaque formation, inhibitor", "test system": "Vero C1008", "quantity": "IC50", "result": "> 300 µM"}
{"Compound": "COC(=O)c1cc(-c2cccc(NC(=S)Nc3ccc(F)cc3)c2)on1", "target or system": "Escherichia coli", "test": "microbial growth, broth dilution", "test system": "ATCC25922", "quantity": "MIC", "result": "> 64 µg/mL"}
